Laboratory results from ChEMBL document CHEMBL4229410, “Facile construction of fused benzimidazole-isoquinolinones that induce cell-cycle arrest and apoptosis in colorectal cancer cells” (Bioorg Med Chem, 2018).

Assays:
HT-29 [1] = assay: Growth inhibition of human HT-29 cells by MTT assay; assay type: functional
Outline: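 MTT viability assay: 3×10³ cells/well were pre-incubated for 24 h, then exposed to 0, 12.5, 25, 50, 100 or 200 μM for 12, 24, 48 or 72 h. MTT was added at 0.5 mg/mL final for 4 h, formazan dissolved in DMSO, and absorbance read at 570 nm. GI₅₀ was taken from growth-inhibition curves; mean ± SD of three independent experiments, each in sextuplicate.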

HT-29 [2] = assay: Down regulation of cyclin-B1 expression in human HT-29 cells after 48 hrs by Western blot analysis; assay type: functional, cell-based
Outline: (§1)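 HT29 or SW620 cells were treated at 0, 25, 50 and 75 μM for 48 h and lysed in RIPA with protease and phosphatase inhibitors. Protein was quantified by BCA. 50 μg lysate was run on 8–15% SDS-PAGE and transferred to PVDF. Blocking was 5% BSA/TBST for 2 h; primary antibodies were applied overnight at 4 °C, then HRP secondary 1 h at room temperature.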

SW-620 [3] = assay: Induction of apoptosis in human SW620 cells assessed as late apoptotic cells at 50 uM after 48 hrs by Annexin-V-FITC/propidium iodide staining based flow cytometry (reference value: 1.2%); assay type: functional
SW-620 [4] = assay: Induction of apoptosis in human SW620 cells assessed as live cells at 75 uM after 48 hrs by Annexin-V-FITC/propidium iodide staining based flow cytometry (reference value: 97.5%); assay type: functional
SW-620 [5] = assay: Induction of apoptosis in human SW620 cells assessed as necrotic cells at 75 uM after 48 hrs by Annexin-V-FITC/propidium iodide staining based flow cytometry (reference value: 0.9%); assay type: functional
HT-29 [6] = assay: Induction of apoptosis in human HT-29 cells assessed as necrotic cells at 75 uM after 48 hrs by Annexin-V-FITC/propidium iodide staining based flow cytometry (reference value: 1.6%); assay type: functional
SW-620 [7] = assay: Induction of apoptosis in human SW620 cells after 48 hrs by Annexin-V-FITC/propidium iodide staining based flow cytometry; assay type: functional, cell-based
SW-620 [8] = assay: Effect on total mTOR expression in human SW620 cells up to 75 uM after 48 hrs by Western blot analysis; assay type: ADME, cell-based; conditions: sw-620, 48 h; outline: as §1
[9] = molecular target: RAC-alpha serine/threonine-protein kinase (Homo sapiens, UniProt P31749); assay: Inhibition of human AKT1 expressed in bacterial expression system assessed as residual activity at 5 uM by KINOMEscan assay relative to control
[10] = molecular target: Tyrosine-protein kinase BTK (Homo sapiens, UniProt Q06187); assay: Inhibition of full length human BTK (M1 to S659 residues) expressed in mammalian expression system assessed as residual activity at 5 uM by KINOMEscan assay relative to control
[11] = molecular target: T1, Cyclin-dependent kinase 2 (Homo sapiens, UniProt P24941); assay: Inhibition of full length human CDK2 (M1 to L298 residues) expressed in bacterial expression system assessed as residual activity at 5 uM by KINOMEscan assay relative to control
[12] = molecular target: Cyclin-dependent kinase 3 (Homo sapiens, UniProt Q00526); assay: Inhibition of full length human CDK3 (M1 to H305 residues) expressed in bacterial expression system assessed as residual activity at 5 uM by KINOMEscan assay relative to control
[13] = molecular target: Mitogen-activated protein kinase 10 (Homo sapiens, UniProt P53779); assay: Inhibition of human JNK3 (V28 to Q422 residues) expressed in mammalian expression system assessed as residual activity at 5 uM by KINOMEscan assay relative to control
[14] = molecular target: Mast/stem cell growth factor receptor Kit (Homo sapiens, UniProt P10721); assay: Inhibition of human KIT (I571 to D952 residues) expressed in bacterial expression system assessed as residual activity at 5 uM by KINOMEscan assay relative to control
[15] = molecular target: Hepatocyte growth factor receptor (Homo sapiens, UniProt P08581); assay: Inhibition of human MET (D1010 to S1367 residues) expressed in bacterial expression system assessed as residual activity at 5 uM by KINOMEscan assay relative to control
[16] = molecular target: Serine/threonine-protein kinase PAK 2 (Homo sapiens, UniProt Q13177); assay: Inhibition of partial length human PAK2 (P151 to R525 residues) expressed in bacterial expression system assessed as residual activity at 5 uM by KINOMEscan assay relative to control
[17] = molecular target: Serine/threonine-protein kinase PAK 4 (Homo sapiens, UniProt O96013); assay: Inhibition of partial length human PAK4 (Q144 to R438 residues) expressed in bacterial expression system assessed as residual activity at 5 uM by KINOMEscan assay relative to control
[18] = molecular target: Platelet-derived growth factor receptor beta (Homo sapiens, UniProt P09619); assay: Inhibition of human PDGFRB (V582 to Y1009 residues) expressed in bacterial expression system assessed as residual activity at 5 uM by KINOMEscan assay relative to control
[19] = molecular target: Tyrosine-protein kinase ABL1 (Homo sapiens, UniProt P00519); assay: Binding affinity to human non-phosphorylated ABL1 (S229 to K512 residues) expressed in mammalian expression system by KINOMEscan assay
Aurora kinase A = Aurora kinase A (Homo sapiens, UniProt O14965); assay: Binding affinity to human AURKA (E122 to K401 residues) expressed in mammalian expression system by KINOMEscan assay
[20] = molecular target: T1, Cyclin-dependent kinase 2; assay: Binding affinity to full length human CDK2 (M1 to L298 residues) expressed in bacterial expression system by KINOMEscan assay
[21] = molecular target: Mitogen-activated protein kinase 3 (Homo sapiens, UniProt P27361); assay: Binding affinity to full length human ERK1 (M1 to P379 residues) expressed in bacterial expression system by KINOMEscan assay
[22] = molecular target: Fibroblast growth factor receptor 2 (Homo sapiens, UniProt P21802); assay: Binding affinity to partial length human FGFR2 (D457 to E769 residues) expressed in bacterial expression system by KINOMEscan assay
[23] = molecular target: Dual specificity mitogen-activated protein kinase kinase 2 (Homo sapiens, UniProt P36507); assay: Binding affinity to full length human MEK2 (M1 to V400 residues) expressed in mammalian expression system by KINOMEscan assay
[24] = molecular target: MAP kinase-interacting serine/threonine-protein kinase 1 (Homo sapiens, UniProt Q9BUB5); assay: Binding affinity to full length human MKNK1 (M1 to L424 residues) expressed in mammalian expression system by KINOMEscan assay
[25] = molecular target: Platelet-derived growth factor receptor alpha (Homo sapiens, UniProt P16234); assay: Binding affinity to human PDGFRA (V575 to D1002 residues) expressed in mammalian expression system by KINOMEscan assay
[26] = molecular target: Phosphatidylinositol 4-phosphate 3-kinase C2 domain-containing subunit beta (Homo sapiens, UniProt O00750); assay: Binding affinity to human PIK3C2B (M1 to L1634 residues) expressed in mammalian expression system by KINOMEscan assay
[27] = molecular target: Ribosomal protein S6 kinase alpha-3 (Homo sapiens, UniProt P51812); assay: Binding affinity to human N-terminal RSK2 kinase domain 1 (M1 to D394 residues) expressed in mammalian expression system by KINOMEscan assay

MAP kinase-interacting serine/threonine-protein kinase 1, sequence (Q9BUB5 whole entry, the tested form may be a part): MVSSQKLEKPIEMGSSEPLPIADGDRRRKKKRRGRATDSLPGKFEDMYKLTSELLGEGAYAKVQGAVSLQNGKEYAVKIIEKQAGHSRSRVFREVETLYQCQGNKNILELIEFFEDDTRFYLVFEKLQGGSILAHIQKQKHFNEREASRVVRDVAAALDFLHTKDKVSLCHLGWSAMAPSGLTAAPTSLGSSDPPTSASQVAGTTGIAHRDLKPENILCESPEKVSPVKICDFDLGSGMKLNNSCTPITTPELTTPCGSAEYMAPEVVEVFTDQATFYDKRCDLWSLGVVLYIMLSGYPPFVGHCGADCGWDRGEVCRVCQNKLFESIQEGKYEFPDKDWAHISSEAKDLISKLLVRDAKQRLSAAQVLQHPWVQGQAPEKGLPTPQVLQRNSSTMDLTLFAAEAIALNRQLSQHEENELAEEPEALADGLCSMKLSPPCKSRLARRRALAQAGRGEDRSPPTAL
Hepatocyte growth factor receptor, sequence (P08581 whole entry, the tested form may be a part): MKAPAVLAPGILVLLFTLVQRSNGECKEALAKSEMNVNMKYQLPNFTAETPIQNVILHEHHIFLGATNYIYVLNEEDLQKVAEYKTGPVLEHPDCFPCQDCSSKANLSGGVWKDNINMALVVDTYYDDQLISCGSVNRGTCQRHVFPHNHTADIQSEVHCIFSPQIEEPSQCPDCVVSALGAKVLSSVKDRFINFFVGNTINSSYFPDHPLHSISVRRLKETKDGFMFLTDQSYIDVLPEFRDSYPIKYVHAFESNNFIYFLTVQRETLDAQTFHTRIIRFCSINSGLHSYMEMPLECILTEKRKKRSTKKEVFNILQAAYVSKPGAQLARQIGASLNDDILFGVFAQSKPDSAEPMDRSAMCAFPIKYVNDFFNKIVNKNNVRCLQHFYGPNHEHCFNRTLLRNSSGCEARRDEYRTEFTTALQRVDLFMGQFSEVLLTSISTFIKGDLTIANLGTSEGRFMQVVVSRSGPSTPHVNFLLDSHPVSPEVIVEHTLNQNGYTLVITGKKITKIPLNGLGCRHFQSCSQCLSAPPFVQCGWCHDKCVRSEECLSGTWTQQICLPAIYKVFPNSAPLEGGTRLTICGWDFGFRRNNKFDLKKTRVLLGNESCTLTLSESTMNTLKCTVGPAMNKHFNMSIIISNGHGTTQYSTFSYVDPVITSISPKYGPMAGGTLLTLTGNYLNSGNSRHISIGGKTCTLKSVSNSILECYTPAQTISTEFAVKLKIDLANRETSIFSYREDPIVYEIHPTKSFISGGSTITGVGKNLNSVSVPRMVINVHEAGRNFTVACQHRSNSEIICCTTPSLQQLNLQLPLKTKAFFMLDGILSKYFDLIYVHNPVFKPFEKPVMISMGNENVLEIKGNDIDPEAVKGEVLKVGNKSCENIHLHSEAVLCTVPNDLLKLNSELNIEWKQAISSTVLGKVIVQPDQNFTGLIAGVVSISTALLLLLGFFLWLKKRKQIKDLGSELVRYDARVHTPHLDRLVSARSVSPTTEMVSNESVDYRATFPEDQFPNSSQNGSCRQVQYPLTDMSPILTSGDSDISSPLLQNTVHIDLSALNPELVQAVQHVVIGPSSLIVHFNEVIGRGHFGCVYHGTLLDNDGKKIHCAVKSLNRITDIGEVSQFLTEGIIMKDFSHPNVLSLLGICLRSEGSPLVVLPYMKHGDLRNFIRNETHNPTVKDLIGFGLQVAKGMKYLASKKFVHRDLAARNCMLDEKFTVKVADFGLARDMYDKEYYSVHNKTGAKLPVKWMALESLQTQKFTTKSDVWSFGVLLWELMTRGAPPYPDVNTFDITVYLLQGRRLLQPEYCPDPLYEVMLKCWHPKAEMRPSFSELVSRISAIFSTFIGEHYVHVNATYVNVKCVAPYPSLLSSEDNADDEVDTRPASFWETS
Mitogen-activated protein kinase 3, sequence (P27361 whole entry, the tested form may be a part): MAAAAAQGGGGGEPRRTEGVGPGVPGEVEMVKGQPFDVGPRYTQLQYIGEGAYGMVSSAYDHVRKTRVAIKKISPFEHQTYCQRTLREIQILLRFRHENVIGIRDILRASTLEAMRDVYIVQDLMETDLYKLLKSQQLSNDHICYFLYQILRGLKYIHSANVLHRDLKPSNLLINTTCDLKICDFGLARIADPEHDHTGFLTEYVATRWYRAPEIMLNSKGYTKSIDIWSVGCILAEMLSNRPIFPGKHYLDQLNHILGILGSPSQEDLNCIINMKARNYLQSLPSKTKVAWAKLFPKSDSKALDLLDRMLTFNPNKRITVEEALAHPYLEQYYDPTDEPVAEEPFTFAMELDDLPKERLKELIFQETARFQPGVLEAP
Fibroblast growth factor receptor 2, sequence (P21802 whole entry, the tested form may be a part): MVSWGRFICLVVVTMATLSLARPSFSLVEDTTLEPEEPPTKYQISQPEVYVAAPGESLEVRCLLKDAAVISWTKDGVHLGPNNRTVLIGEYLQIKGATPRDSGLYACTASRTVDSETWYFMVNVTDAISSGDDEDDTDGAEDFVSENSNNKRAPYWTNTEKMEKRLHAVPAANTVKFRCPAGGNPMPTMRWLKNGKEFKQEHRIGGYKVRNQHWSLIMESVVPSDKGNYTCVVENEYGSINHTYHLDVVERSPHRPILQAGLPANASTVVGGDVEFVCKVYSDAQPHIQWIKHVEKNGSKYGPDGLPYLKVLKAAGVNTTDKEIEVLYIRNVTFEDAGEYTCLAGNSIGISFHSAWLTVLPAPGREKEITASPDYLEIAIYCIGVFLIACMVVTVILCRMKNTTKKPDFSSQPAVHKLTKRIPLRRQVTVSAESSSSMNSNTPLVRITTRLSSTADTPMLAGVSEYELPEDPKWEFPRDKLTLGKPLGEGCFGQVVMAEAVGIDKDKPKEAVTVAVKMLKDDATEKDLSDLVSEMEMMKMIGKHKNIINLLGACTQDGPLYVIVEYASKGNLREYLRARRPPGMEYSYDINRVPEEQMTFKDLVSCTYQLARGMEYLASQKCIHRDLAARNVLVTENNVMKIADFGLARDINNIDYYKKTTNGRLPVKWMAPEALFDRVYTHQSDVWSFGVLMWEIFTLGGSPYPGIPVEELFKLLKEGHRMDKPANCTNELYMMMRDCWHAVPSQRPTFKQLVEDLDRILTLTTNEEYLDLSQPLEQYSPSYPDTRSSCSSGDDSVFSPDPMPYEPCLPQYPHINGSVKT
Tyrosine-protein kinase BTK, sequence (Q06187 whole entry, the tested form may be a part): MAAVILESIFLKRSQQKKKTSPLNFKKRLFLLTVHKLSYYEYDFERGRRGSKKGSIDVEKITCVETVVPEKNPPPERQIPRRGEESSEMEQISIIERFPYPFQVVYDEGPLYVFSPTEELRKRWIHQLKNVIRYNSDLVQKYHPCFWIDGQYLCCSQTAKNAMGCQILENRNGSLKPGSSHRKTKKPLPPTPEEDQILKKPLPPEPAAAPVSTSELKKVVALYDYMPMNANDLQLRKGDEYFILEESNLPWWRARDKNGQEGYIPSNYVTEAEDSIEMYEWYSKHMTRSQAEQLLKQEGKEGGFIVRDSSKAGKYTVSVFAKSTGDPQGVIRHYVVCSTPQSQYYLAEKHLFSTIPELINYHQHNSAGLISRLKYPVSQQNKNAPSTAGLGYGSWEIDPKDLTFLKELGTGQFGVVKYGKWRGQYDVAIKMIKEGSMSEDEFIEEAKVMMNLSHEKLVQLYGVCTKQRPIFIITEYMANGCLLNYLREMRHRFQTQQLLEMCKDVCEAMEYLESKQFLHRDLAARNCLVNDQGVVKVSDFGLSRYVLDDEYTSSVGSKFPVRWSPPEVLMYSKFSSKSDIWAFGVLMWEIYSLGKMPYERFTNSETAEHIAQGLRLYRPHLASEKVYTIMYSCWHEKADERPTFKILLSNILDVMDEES
Serine/threonine-protein kinase PAK 4, sequence (O96013 whole entry, looked up, the tested form may be a part): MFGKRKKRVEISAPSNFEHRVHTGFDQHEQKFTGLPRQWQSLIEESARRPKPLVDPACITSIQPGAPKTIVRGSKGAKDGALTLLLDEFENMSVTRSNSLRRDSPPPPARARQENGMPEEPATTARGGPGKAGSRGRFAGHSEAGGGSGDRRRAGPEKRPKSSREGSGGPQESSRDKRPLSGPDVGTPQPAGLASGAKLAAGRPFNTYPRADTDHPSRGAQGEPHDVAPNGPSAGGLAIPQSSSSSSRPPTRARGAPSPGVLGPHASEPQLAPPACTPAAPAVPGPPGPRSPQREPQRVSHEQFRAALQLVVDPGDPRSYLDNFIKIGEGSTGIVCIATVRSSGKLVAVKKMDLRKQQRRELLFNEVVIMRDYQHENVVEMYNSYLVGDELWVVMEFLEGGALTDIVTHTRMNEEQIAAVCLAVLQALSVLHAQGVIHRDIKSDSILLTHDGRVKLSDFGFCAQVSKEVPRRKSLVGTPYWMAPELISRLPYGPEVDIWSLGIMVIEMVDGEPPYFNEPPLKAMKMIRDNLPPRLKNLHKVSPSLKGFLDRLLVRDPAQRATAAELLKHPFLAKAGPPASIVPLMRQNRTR
Aurora kinase A, sequence (O14965 whole entry, the tested form may be a part): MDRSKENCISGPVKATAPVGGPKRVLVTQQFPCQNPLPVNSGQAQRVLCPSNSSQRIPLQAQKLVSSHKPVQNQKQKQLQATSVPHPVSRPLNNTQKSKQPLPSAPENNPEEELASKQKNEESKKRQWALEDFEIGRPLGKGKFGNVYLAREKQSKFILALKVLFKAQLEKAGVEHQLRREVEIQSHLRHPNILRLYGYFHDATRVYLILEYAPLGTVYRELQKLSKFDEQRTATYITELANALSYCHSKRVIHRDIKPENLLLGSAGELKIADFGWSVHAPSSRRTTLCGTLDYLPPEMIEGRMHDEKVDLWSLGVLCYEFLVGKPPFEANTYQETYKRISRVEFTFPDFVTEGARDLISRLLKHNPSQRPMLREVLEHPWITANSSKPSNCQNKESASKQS
Cyclin-dependent kinase 3, sequence (Q00526 whole entry, looked up, the tested form may be a part): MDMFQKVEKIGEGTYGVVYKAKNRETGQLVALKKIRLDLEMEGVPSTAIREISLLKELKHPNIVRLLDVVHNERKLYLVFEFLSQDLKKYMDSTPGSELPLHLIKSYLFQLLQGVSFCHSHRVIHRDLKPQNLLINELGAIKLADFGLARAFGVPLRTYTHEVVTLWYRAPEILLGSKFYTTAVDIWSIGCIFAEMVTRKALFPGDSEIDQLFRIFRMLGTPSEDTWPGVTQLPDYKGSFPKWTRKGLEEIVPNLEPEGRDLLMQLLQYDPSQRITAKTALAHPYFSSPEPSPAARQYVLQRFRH

Which results are given for `CC(C)CN(C(=O)c1cccnc1)c1c2ccccc2c(=O)n2c1[nH]c1ccccc12`?
GI50 (HT-29 [1]): 24.1 µM; Activity (HT-29 [2]): Dose-dependent effect; Activity (SW-620 [3]): 12.1%; Activity (SW-620 [4]): 76.7%; Activity (SW-620 [5]): 3.5%; Activity (HT-29 [6]): 18.8%; Activity (SW-620 [7]): Dose-dependent effect; Activity (SW-620 [8]): Non-Toxic; Activity [9]: 98%; Activity [10]: 74%; Activity [11]: 97%; Activity [12]: 95%; Activity [13]: 95%; Activity [14]: 93%; Activity [15]: 86%; Activity [16]: 100%; Activity [17]: 82%; Activity [18]: 100%; Kd [19]: ≥ 5 µM; Kd (Aurora kinase A): ≥ 5 µM; Kd [20]: ≥ 5 µM; Kd [21]: ≥ 5 µM; Kd [22]: ≥ 5 µM; Kd [23]: ≥ 5 µM; Kd [24]: ≥ 5 µM; Kd [25]: ≥ 5 µM; Kd [26]: ≥ 5 µM; Kd [27]: ≥ 5 µM
